Experimental data as given in ChEMBL document CHEMBL2346582, “Guanidino anthrathiophenediones as G-quadruplex binders: uptake, intracellular localization, and anti-Harvey-Ras gene activity in bladder cancer cells” (J Med Chem, 2013).

Organism: Homo sapiens
Assay: Thermal stabilization of human telomeric G-quadruplex FAM-TTAGGGTTAGGGTTAGGGTTAGGG-TAMRA DNA assessed as change in melting temperature at 1:5 DNA:ligand ratio by FRET assay
Method in brief: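 FRET melting of 200 nM dual-labelled quadruplex in 50 mM Tris-HCl with KCl (100 mM for htelo and hras-1, 10 mM for KRAS and hras-2). Ligand at r = 5 ([ligand]/[quadruplex]; hras-2 tabulated at r = 4). Samples held 5 min at 20 °C, then heated 1 °C/min to 95 °C. ΔTM is the TM with ligand minus TM without ligand (±0.5 K). For hras-1 both biphasic transitions are given.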

- deltaTm: 35 K
Structure (SMILES): NCCOc1cc(C(=O)Nc2cc(OCCN)c3ccccc3n2)nc(C(=O)Nc2cc(OCCN)c3ccccc3n2)c1
